PG9 Ab binder: PG9 antibody binding by small molecule; inhibition, % at 6.7 µM; TR-FRET gp120-PG9 antibody binding; 360,000 tested, 0.43% active; in the data active means inhibition above about 8.5%
NR2E3 ag-1: activates human photoreceptor nuclear receptor NR2E3; 320,000 tested, 0.12% active; Q9Y5X4; AID 2300; GST-NR2E3/biotin-RetCOR TR-FRET, 1536-well; inhibition of corepressor binding, % at 4.78 µM;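 active means percent inhibition above the cutoff of mean plus 3 SD of all tested compounds, set per screening campaign, cut at about 20% in these data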;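 further: 0% = DMSO wells and 100% = biotin wells as full block of FRET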
Target sequence (Q9Y5X4 whole entry, looked up): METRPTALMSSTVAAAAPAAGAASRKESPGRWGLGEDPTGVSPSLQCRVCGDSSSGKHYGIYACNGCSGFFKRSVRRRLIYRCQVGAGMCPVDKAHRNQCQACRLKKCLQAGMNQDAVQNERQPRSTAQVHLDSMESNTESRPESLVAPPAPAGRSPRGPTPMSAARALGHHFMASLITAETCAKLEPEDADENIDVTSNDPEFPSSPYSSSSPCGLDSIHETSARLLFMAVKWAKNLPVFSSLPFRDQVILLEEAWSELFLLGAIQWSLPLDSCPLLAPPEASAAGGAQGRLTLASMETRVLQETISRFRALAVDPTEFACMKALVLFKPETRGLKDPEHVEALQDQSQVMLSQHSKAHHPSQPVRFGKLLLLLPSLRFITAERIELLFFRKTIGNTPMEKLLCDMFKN
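Material: NR2E3–RetCOR corepressor complex / Amount: 1.35 nM GST-NR2E3 / Medium: Tris pH 7.5 / Compound: single nominal compound dose of 4.8 µM / Incubation: 5 h at 4 °C / Technique: TR-FRET, Eu(K)-anti-GST donor, streptavidin-D2 acceptor, ex 340, em 617/671 nm / Read-out basis: percent loss of FRET ratio relative to control wells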
GalR3 antag: blocks the human galanin receptor 3; O60755; HEK293 GalR3-CNG cAMP membrane potential fluorescence; galR3 body fused to GalR1 C-terminus; inhibition, % at 3 µM; 360,000 tested, 0.44% active;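 active means inhibition above the screen-wide average plus 3 SD, cut at about 13% in these data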;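 further: forskolin and galanin both at EC90 stimulate the cells; cAMP rise reported by CNG channel membrane potential dye signal; 0% = forskolin plus galanin with DMSO and 100% = forskolin alone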
Target sequence (O60755 1-299 limits assumed): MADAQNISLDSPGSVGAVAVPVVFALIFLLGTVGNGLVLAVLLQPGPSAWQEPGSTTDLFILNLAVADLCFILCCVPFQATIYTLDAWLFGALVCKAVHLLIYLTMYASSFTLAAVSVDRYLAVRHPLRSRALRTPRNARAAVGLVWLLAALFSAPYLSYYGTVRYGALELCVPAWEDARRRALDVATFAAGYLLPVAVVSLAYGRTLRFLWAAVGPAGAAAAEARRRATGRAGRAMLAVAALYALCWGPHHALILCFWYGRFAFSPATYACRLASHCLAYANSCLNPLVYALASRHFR
NR2E3 ag-2: agonists of human NR2E3 nuclear receptor | Q9Y5X4 | CHO-S Gal4-NCOR/VP16-NR2E3 two-hybrid, luciferase | inhibition of corepressor binding, % at 3.98 µM | 360,000 tested, 0.35% active | AID 602229;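 active means inhibition above the mean of all tested compounds plus 3 SD, cut at about 70% in these data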;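 further: 0% = DMSO with NR2E3 transfected cells and 100% = cells lacking NR2E3 construct; higher means lower luciferase signal from less NR2E3 corepressor binding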
Rev-erbA mod: Rev-erb alpha (human) modulation; P20393; Rev-erbα–FITC-DNA binding, fluorescence polarization, 90 min; activity, % at 10 µM; 370,000 tested, 0.79% active; AID 1259318;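 active means activity above about 14%, limit read from the data; passing the limit was not always enough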;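 further: 0% = DMSO wells with 35 nM protein and 100% = DMSO wells with 750 nM protein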
PG9 binder conf: confirmation of small molecules binding HIV-1 gp120 antibody PG9; AID 651571; 1,500 tested, 90% active; shares compounds with PG9 Ab binder; TR-FRET PG9 antibody binding, biochemical; inhibition, % at 6.7 µM; in the data active means inhibition above about 9%
PGV04 Ab binding: counter-screen for PG9 binders: binding control antibody PGV04 | shares compounds with PG9 Ab binder | TR-FRET PGV04 antibody-gp120 binding, biochemical | inhibition, % at 6.7 µM | 1,500 tested, 95% active | AID 651604; in the data active means inhibition above about 9.5%
PG9 binder DR: PG9 antibody binding, dose response; shares compounds with PG9 Ab binder; TR-FRET PG9 antibody-gp120 binding inhibition; IC50, µM; 95 tested, under 10 active; AID 651848; in the data active means IC50 below about 10 µM
PGV04 DR counter: counter-screen for PG9 binders: binding to control antibody PGV04; 95 tested, 20% active; AID 651937; TR-FRET binding to control antibody PGV04; IC50, µM; shares compounds with PG9 Ab binder
PG126 binding DR: binds control antibody PG126 in PG9 counter-screen; shares compounds with PG9 Ab binder; TR-FRET binding to antibody PG126, counterscreen; IC50, µM; 95 tested, 20% active
Rev-erbA confirm: confirmation of modulators of human Rev-erb alpha DNA binding; shares compounds with Rev-erbA mod; Rev-erb alpha FITC-DNA binding, fluorescence polarization, 90 min; activation, % at 25 µM; 3,000 tested, 61% active;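 active means activation at or above a set limit, or at least 3 SD above the negative control mean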;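 further: 0% = 35 nM protein with DMSO and 100% = 750 nM protein high control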
RORg DNA counter: counter-screen for Rev-erb alpha modulators: RORgamma DNA binding; AID 1259320; shares compounds with Rev-erbA mod; IC50, µM; 910 tested, 8% active; purified RORgamma protein-FITC-DNA binding, fluorescence polarization;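 active means Compounds whose fitted half-maximal concentration for disrupting protein-DNA binding is below 10 micromolar; the record names Rev-erb in its text, so the target is in doubt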
An asterisk follows results filed as active; i = inactive; nt = no result shown. An excerpt weighted towards active compounds, which were near 1.8% of everything screened. Unless noted, no stated cut-off is given here; in the data, active means IC50 below about 9 µM; inactive means the rest.

SMILES | PG9 Ab binder | NR2E3 ag-1 | GalR3 antag | NR2E3 ag-2 | Rev-erbA mod | PG9 binder conf | PGV04 Ab binding | Rev-erbA confirm | others
O=C(Cn1c(=S)[nH]c2ccccc2c1=O)N1CCc2ccccc2C1 | 32.1* | -3.2 | -2.5 | -10.9 | 34.8* | 33.0* | 51.4* | 22.8*
CCCCSc1nc(SCC(=O)NCc2ccco2)c2c3c(sc2n1)COC(C)(CC)C3 (stereo unspecified) | 11.7* | 2.5 | -1.6 | -14.7 | 39.6* | 10.5* | 16.6* | 28.0*
Cc1cc(C)c(C#N)c(SCC(=O)Nc2cccc(S(=O)(=O)N3CCCC3)c2)n1 | 37.4* | nt | 2.3 | 18.7 | 21.4* | 40.8* | 65.4* | 11.2*
O=c1c2c(nc3c(-c4ccccc4)c[nH]n13)CCC2 | -2.1 | 1.0 | -0.8 | -7.4 | 8.4 | nt | nt | nt
COC(=O)Cn1c(=NC(=O)c2ccc(OC)c(OC)c2)sc2cc(OC)ccc21 | 32.8* | 4.6 | 0.2 | 4.4 | 64.0* | 60.7* | 75.0* | 31.4* | RORg DNA counter=>40
Cc1cc(C)c2cc(C#N)c(NCCNC(=O)c3ccccc3)nc2c1 | 28.6* | nt | -8.4 | nt | 17.7* | 24.6* | 31.6* | 15.4*
CCc1nc(SCC(=O)NCc2ccco2)c2c3c(sc2n1)CCCC3 | 57.0* | 2.5 | -2.6 | -13.9 | 46.1* | 42.2* | 64.3* | 55.3* | RORg DNA counter=>40
Cn1c(SCC(=O)Nc2ccccc2)nc2c([nH]c3ccccc32)c1=O | 8.8* | 4.6 | 2.6 | -17.4 | 21.0* | 7.2 | 13.8* | 16.0*
COCCCN1C(=O)[C@H](CC(=O)N2CCOCC2)[C@]2(C(=O)OC)CCCCC=C12 | nt | nt | nt | nt | 5.9 | nt | nt | nt
O[C@H](COc1ccc(C(F)(F)F)cc1)CN1CCC(C(O)(c2ccccc2)c2ccccc2)CC1 | nt | nt | nt | nt | 6.6 | nt | nt | nt
CC1CN(c2ncnc3c2oc2ccccc23)CC(C)O1 (stereo unspecified) | 1.2 | 2.4 | -0.6 | -43.1 | -0.6 | nt | nt | nt
COc1ccc(-c2cc(-c3ccccc3)c(C#N)c(SCC(=O)Nc3ncc(C)s3)n2)cc1 | 27.5* | 2.9 | -1.6 | -2.1 | 25.9* | 6.2 | 10.0* | 42.1* | RORg DNA counter=>40
COC(=O)c1c(-c2ccc(F)cc2)csc1NC(=O)c1ccco1 | 11.6* | 6.4 | -4.5 | -213.5 | 26.8* | 18.2* | 25.4* | 15.7
Cc1cc2nc(-c3ccc(SCC(=O)Nc4ccc(S(=O)(=O)N5CCCC5)cc4)nc3)[nH]c2cc1C | 16.1* | -27.1 | -4.9 | -101.0 | 30.9* | 8.3 | 27.1* | 31.8*
C/C(=N\NC(=O)c1ccc(Cl)cc1)c1ccccn1 | -2.0 | -1.7 | -12.2 | -30.2 | 0.0 | nt | nt | nt
CCn1c(=O)cc(OCC(=O)N2CCCCCC2)c2ccccc21 | 0.9 | -0.7 | -3.0 | -3.4 | -3.0 | nt | nt | nt
Cc1ccc(S(=O)(=O)N2[C@@H](c3ccc(F)cc3)C(C(=O)O)=CC[C@H]2c2ccc(Cl)cc2)cc1 | 0.1 | 5.4 | 8.1 | -20.6 | -4.5 | nt | nt | nt
COc1ccc(Cl)cc1C(=O)CSc1nnnn1C1CCCC1 | -2.9 | 2.6 | -6.5 | -2.1 | -0.8 | nt | nt | nt
CN(C)C=Nc1ncc2c3ccccc3n(CCN(C)C)c2c1C#N | -0.9 | 3.2 | -3.9 | -15.1 | -0.2 | nt | nt | nt
O=C(Cn1cnc2c(NCc3ccccc3)ncnc21)N1CCN(c2ccccn2)CC1 | 1.2 | nt | 2.3 | -14.2 | 0.1 | nt | nt | nt
Cc1cccc2cc(COC(=O)COc3ccccc3)c(=O)[nH]c12 | 26.2* | 5.4 | -0.9 | -5.0 | 30.9* | 30.8* | 41.3* | 21.1*
CCN1CCCCC(NC(=O)c2ccccc2C)C1=O (stereo unspecified) | nt | nt | nt | nt | -1.3 | nt | nt | nt
COc1ccc(-n2c(SCC(=O)Nc3ccc(Oc4ccccc4)cc3)nnc2-c2ccccc2)cc1 | nt | nt | nt | nt | 1.2 | nt | nt | nt
Cc1ccc(Sc2ccc(NC(=O)c3ccc(S(C)(=O)=O)cc3Cl)cc2)cc1 | 47.7* | 0.6 | -2.9 | 0.8 | 46.0* | 41.1* | 62.1* | 21.6*
CCn1c(SCC(=O)Nc2ccccc2-c2ccccc2)nnc1-c1ccc(C)cc1 | nt | nt | nt | nt | -7.6 | nt | nt | nt
SMILES | PG9 Ab binder | NR2E3 ag-1 | GalR3 antag | NR2E3 ag-2 | Rev-erbA mod | PG9 binder conf | PGV04 Ab binding | Rev-erbA confirm | others
COC(=O)[C@]12C[C@H](CC(=O)N3CCC(c4ccccc4)CC3)C(=O)N(Cc3cccc4ccccc34)C1=C[C@H](C(C)(C)C)O[C@@H]2C | nt | nt | nt | nt | -9.3 | nt | nt | nt
CCOC(=O)Cc1nc(N2CCN(CCO)CC2)c2c(C)c(C(=O)OCC)sc2n1 | nt | nt | nt | nt | 2.5 | nt | nt | nt
COCCCN1C(=O)[C@H](CC(=O)NCCCN2CCCC2=O)[C@]2(C(=O)OC)CCCCC=C12 | nt | nt | nt | nt | 3.5 | nt | nt | nt
COC(=O)[C@]12C[C@H](CC(=O)NCc3ccc(C)o3)C(=O)N(CCC3=CCCCC3)C1=C[C@H](C1CCCC1)O[C@@H]2C | nt | nt | nt | nt | 3.9 | nt | nt | nt
COc1ccc(-c2nnc(NC(=O)C(C)C)s2)c(OC)c1 | 12.5* | 12.4 | nt | 1.6 | 38.0* | 20.1* | 30.1* | 28.2* | RORg DNA counter=>40
O=C1N(c2ccccc2)CC2CC(c3ccccc3)N3CCCC123 (stereo unspecified) | nt | nt | nt | nt | 1.3 | nt | nt | nt
O=C(CSc1nc2ncc(Cl)cc2[nH]1)c1c[nH]c2ccccc12 | 35.1* | 9.9 | -5.8 | -9.1 | 23.3* | 35.5* | 50.9* | 22.5*
C=CCn1c(SCc2nc3ccccc3c(=O)[nH]2)nc2scc(C3CC3)c2c1=O | 14.7* | 8.0 | 10.9 | -2.3 | 25.8* | 16.9* | 28.8* | 22.1*
O=S(=O)([N-]c1nc2ccccc2nc1-n1cc[n+](Cc2ccccc2)c1)c1ccc(Cl)cc1 | 42.0* | -0.7 | 0.8 | -10.2 | 42.3* | 41.2* | 57.7* | 11.3
COc1ccc(C(=O)Nc2nc3ccc4nc(C)sc4c3s2)cc1 | 12.5* | -34.2 | -0.3 | -11.7 | 34.2* | 9.8* | 11.7* | 41.7* | RORg DNA counter=>40
COc1ccc(-n2c(SCC(=O)Nc3cc(C)on3)nc3c([nH]c4ccccc43)c2=O)cc1 | 56.6* | 5.0 | 2.6 | -1.6 | 82.9* | 43.5* | 49.7* | 67.4* | RORg DNA counter=>40
O=c1[nH]cnc2c1sc1nc3c(c(-c4ccc(Cl)cc4)c12)CCC3 | 11.0* | -2.4 | -0.8 | -22.0 | 39.1* | 27.6* | 15.7* | 10.2 | PG9 binder DR=i;PGV04 DR counter=6.41*;PG126 binding DR=8.61*

Screens deposited in PubChem by several laboratories.
